Laboratory results reported in ChEMBL document CHEMBL1143007, “Synthesis and evaluation of 4/5-hydroxy-2,3-diaryl(substituted)-cyclopent-2-en-1-ones as cis-restricted analogues of combretastatin A-4 as novel anticancer agents” (J Med Chem, 2007).
Converted amounts (≈) assume the structure as drawn.

Key:
L132 = test: Cytotoxicity against human L132 cells after 72 hrs by MTT assay; type: cell-based; details: Homo sapiens, L132, 72 h; read-out: IC50
How it was run: (§1)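 MTT assay. Cells seeded at 5000-10 000 per well and incubated at 37 °C in CO₂ with compound at 1-100 µg/mL in triplicate wells for 72 h, then MTT added. Absorbance read at 540 nm; % cytotoxicity = 100 × (1 − treated/control). IC50 obtained by nonlinear regression; NA means IC50 above 100 µg/mL.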

[1] = Cytotoxicity against human ECV304 cells after 72 hrs by MTT assay; type: cell-based, ECV-304; details: Homo sapiens, ECV-304, 72 h; read-out: IC50; how it was run: as §1
HEK293 = test: Cytotoxicity against human HEK293 cells after 72 hrs by MTT assay; type: cell-based; details: Homo sapiens, HEK293, 72 h; read-out: IC50; how it was run: as §1
KB = test: Cytotoxicity against human KB cells after 72 hrs by MTT assay; type: cell-based; details: Homo sapiens, KB, 72 h; read-out: IC50; how it was run: as §1
[2] = Cytotoxicity against human PA1 cells after 72 hrs by MTT assay; type: cell-based, PA-1; details: Homo sapiens, PA-1, 72 h; read-out: IC50; how it was run: as §1
HT-29 = test: Cytotoxicity against human HT29 cells after 72 hrs by MTT assay; type: cell-based; details: Homo sapiens, HT-29, 72 h; read-out: IC50; how it was run: as §1
DU-145 = test: Cytotoxicity against human DU145 cells after 72 hrs by MTT assay; type: cell-based; details: Homo sapiens, DU-145, 72 h; read-out: IC50; how it was run: as §1
MIA PaCa-2 = test: Cytotoxicity against human MiaPaCa2 cells after 72 hrs by MTT assay; type: cell-based; details: Homo sapiens, MIA PaCa-2, 72 h; read-out: IC50; how it was run: as §1
[3] = Cytotoxicity against human Hep2 cells after 72 hrs by MTT assay; type: cell-based, HEp-2; details: Homo sapiens, HEp-2, 72 h; read-out: IC50; how it was run: as §1

Compound | IC50 (L132) | IC50 [1] | IC50 (HEK293) | IC50 (KB) | IC50 [2] | IC50 (HT-29) | IC50 (DU-145) | IC50 (MIA PaCa-2) | IC50 [3]
COc1ccc(C2=C(c3cc(OC)c(OC)c(OC)c3)/C(=N\O)C(O)C2)cc1O (centres undefined) | 81 µg/mL (≈ 202 µM) | > 100 µg/mL | > 100 µg/mL | 90 µg/mL (≈ 224 µM) | 26 µg/mL (≈ 64.8 µM) | 69 µg/mL (≈ 172 µM) | 10 µg/mL (≈ 24.9 µM) | > 100 µg/mL | 20 µg/mL (≈ 49.8 µM)
COc1ccc(C2=C(c3cc(OC)c(OC)c(OC)c3)C(=O)C(O)C2)cc1OC(C)C (centres undefined) | > 100 µg/mL | > 100 µg/mL | > 100 µg/mL | > 100 µg/mL | > 100 µg/mL | > 100 µg/mL | > 100 µg/mL | > 100 µg/mL | > 100 µg/mL
O/N=C1/CC(O)C(c2ccccc2)=C1c1ccccc1 (centres undefined) | > 100 µg/mL | > 100 µg/mL | > 100 µg/mL | > 100 µg/mL | > 100 µg/mL | > 100 µg/mL | > 100 µg/mL | > 100 µg/mL | > 100 µg/mL
COc1ccc(C2=C(c3cc(OC)c(OC)c(OC)c3)C(=O)CC2O[Si](C)(C)C(C)(C)C)cc1 (centres undefined) | > 100 µg/mL | > 100 µg/mL | > 100 µg/mL | > 100 µg/mL | > 100 µg/mL | > 100 µg/mL | > 100 µg/mL | > 100 µg/mL | > 100 µg/mL
C=CCOc1cc(C2=C(c3cc(OC)c(OC)c(OC)c3)C(=O)C(O)C2)ccc1OC (centres undefined) | > 100 µg/mL | > 100 µg/mL | > 100 µg/mL | > 100 µg/mL | > 100 µg/mL | > 100 µg/mL | > 100 µg/mL | > 100 µg/mL | > 100 µg/mL
COc1ccc(OC)c(C2=C(c3cc(OC)c(OC)c(OC)c3)C(=O)CC2O[Si](C)(C)C(C)(C)C)c1 (centres undefined) | 100 µg/mL (≈ 194 µM) | 6.5 µg/mL (≈ 12.6 µM) | 9.5 µg/mL (≈ 18.5 µM) | 10 µg/mL (≈ 19.4 µM) | 17 µg/mL (≈ 33 µM) | 5 µg/mL (≈ 9.71 µM) | 100 µg/mL (≈ 194 µM) | > 100 µg/mL | 19 µg/mL (≈ 36.9 µM)
COC(=O)c1cc(C2=C(c3cc(OC)c(OC)c(OC)c3)C(=O)CC2O[Si](C)(C)C(C)(C)C)ccc1OC (centres undefined) | > 100 µg/mL | > 100 µg/mL | > 100 µg/mL | > 100 µg/mL | > 100 µg/mL | > 100 µg/mL | > 100 µg/mL | > 100 µg/mL | > 100 µg/mL
COc1ccc(C2=C(c3cc(OC)c(OC)c(OC)c3)C(=O)CC2O[Si](C)(C)C(C)(C)C)cc1OC (centres undefined) | > 100 µg/mL | > 100 µg/mL | > 100 µg/mL | > 100 µg/mL | > 100 µg/mL | > 100 µg/mL | > 100 µg/mL | > 100 µg/mL | > 100 µg/mL
COc1ccc(C2=C(c3cc(OC)c(OC)c(OC)c3)C(=O)C(OC(C)=O)C2)cc1F (centres undefined) | < 1 µg/mL | 41 µg/mL (≈ 95.3 µM) | 59 µg/mL (≈ 137 µM) | 33 µg/mL (≈ 76.7 µM) | > 100 µg/mL | < 1 µg/mL | 16 µg/mL (≈ 37.2 µM) | 39.5 µg/mL (≈ 91.8 µM) | < 1 µg/mL
COc1ccc(C2=C(c3cc(OC)c(OC)c(OC)c3)CC(O[Si](C)(C)C(C)(C)C)C2=O)cc1[N+](=O)[O-] (centres undefined) | > 100 µg/mL | > 100 µg/mL | > 100 µg/mL | > 100 µg/mL | > 100 µg/mL | > 100 µg/mL | > 100 µg/mL | > 100 µg/mL | > 100 µg/mL
CCOC(=O)COc1ccc(C2=C(c3cc(OC)c(OC)c(OC)c3)C(=O)CC2O)cc1 (centres undefined) | > 100 µg/mL | > 100 µg/mL | > 100 µg/mL | > 100 µg/mL | > 100 µg/mL | > 100 µg/mL | > 100 µg/mL | > 100 µg/mL | > 100 µg/mL
